{"source": "paper PMC5183561", "about": "(European journal of pharmacology, 2016)", "molecules": {"B1": {"name": "[Dmt^1]N/OFQ(1-13)-NH2 (peptide)", "peptide": "[Dmt]GGFTGARKSARK-NH2", "modifications": "N-terminus assumed", "SMILES": "Cc1cc(O)cc(C)c1C[C@H](N)C(=O)NCC(=O)NCC(=O)N[C@@H](Cc1ccccc1)C(=O)N[C@H](C(=O)NCC(=O)N[C@@H](C)C(=O)N[C@@H](CCCNC(=N)N)C(=O)N[C@@H](CCCCN)C(=O)N[C@@H](CO)C(=O)N[C@@H](C)C(=O)N[C@@H](CCCNC(=N)N)C(=O)N[C@@H](CCCCN)C(N)=O)[C@@H](C)O"}, "B2": {"name": "PWT2-[Dmt^1]N/OFQ(1-13) (peptide)", "peptide": "[Dmt]GGFTGARKSARKC(PWT2 core)-NH2", "modifications": "reading uncertain; also: Cys14 joined to the PWT2 core by thio-Michael reaction"}, "B3": {"name": "Dermorphin (peptide)", "peptide": "YAFGYPS"}}, "key": {"[1]": {"system": "rhesus monkeys (Macaca mulatta)", "assay": "Warm water tail-withdrawal assay in monkeys", "format": "in vivo", "conditions": "n = 4; for duration of antinociception: 50°C water"}, "[2]": {"biological_target": "recombinant human delta opioid receptor (Homo sapiens, UniProt P41143)", "sequence (P41143 whole entry)": "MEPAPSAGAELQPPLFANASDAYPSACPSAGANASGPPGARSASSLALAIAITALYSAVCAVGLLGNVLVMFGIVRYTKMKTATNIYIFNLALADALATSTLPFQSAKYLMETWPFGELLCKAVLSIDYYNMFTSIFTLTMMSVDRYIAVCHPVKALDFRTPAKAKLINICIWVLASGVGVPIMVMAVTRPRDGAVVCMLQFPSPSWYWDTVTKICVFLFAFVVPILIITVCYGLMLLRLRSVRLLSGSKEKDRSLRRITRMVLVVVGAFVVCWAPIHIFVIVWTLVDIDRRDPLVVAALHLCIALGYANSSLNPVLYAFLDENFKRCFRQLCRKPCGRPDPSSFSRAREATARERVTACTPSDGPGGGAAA", "assay": "Stimulated [35S]GTPγS binding, CHOdelta membranes", "format": "biochemical", "conditions": "intrinsic activity, DPDPE = 1.00, n≥5"}, "[3]": {"system": "NOP and classical opioid receptors", "assay": "Receptor binding studies, summary over all four receptors", "set-up": "species or system human", "conditions": "at all receptors (NOP, mu, kappa, delta), vs [Dmt^1]N/OFQ(1-13)-NH2", "summary_of_the_method": "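CHO membranes expressing human receptors (20–40 μg protein) were incubated 1 h at room temperature in 50 mM Tris, 0.5% BSA with test compound (1 pM–10 μM). […] Bound ligand was collected by filtration on PEI-soaked GF/B filters.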"}, "[4]": {"biological_target": "human recombinant mu receptor (Homo sapiens, UniProt P35372)", "sequence (P35372 whole entry)": "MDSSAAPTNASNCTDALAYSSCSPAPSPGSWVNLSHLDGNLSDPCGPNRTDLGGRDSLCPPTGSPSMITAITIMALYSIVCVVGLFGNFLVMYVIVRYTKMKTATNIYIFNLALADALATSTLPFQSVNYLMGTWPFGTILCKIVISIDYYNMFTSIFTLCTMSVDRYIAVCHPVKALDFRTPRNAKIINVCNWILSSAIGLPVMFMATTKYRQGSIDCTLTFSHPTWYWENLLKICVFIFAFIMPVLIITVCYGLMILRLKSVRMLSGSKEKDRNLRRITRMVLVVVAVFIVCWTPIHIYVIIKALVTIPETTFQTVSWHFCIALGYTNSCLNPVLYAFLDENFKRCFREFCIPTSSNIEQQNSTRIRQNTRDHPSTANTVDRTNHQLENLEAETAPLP", "assay": "Calcium mobilization, CHO cells coexpressing mu and Gαqi5", "format": "cell-based"}, "[5]": {"biological_target": "recombinant human mu opioid receptor (Homo sapiens, UniProt P35372)", "sequence (P35372 whole entry)": "as above", "assay": "Stimulated [35S]GTPγS binding, CHOmu membranes", "format": "biochemical"}, "[6]": {"system": "rhesus monkeys (Macaca mulatta)", "assay": "Scratching responses in monkeys after intrathecal administration", "format": "in vivo", "conditions": "3 nmol i.t., any time point, n = 4"}, "[7]": {"system": "NOP and classical opioid receptors", "assay": "Calcium mobilization, summary over the four cell lines", "format": "cell-based, human"}, "mu-RLuc/Gβ1-RGFP": {"biological_target": "mu-RLuc/Gβ1-RGFP (Homo sapiens, UniProt P35372)", "assay": "BRET mu/G-protein interaction, SH-SY5Y membranes", "format": "biochemical", "conditions": "intrinsic activity, dermorphin = 1.00"}, "delta receptor": {"biological_target": "delta receptor (Homo sapiens, UniProt P41143)", "sequence (P41143 whole entry)": "as the sequence (P41143 whole entry) above", "assay": "Calcium mobilization, CHO cells coexpressing delta and GαqG66Di5", "format": "cell-based"}, "[8]": {"biological_target": "NOP-RLuc/β-arrestin 2-RGFP (Homo sapiens, UniProt P41146)", "assay": "BRET NOP/β-arrestin 2 interaction, HEK-293 whole cells", "format": "cell-based"}, "[9]": {"biological_target": "T1, human recombinant NOP receptor (Homo sapiens, UniProt P41146)", "T1 sequence (P41146 whole entry)": "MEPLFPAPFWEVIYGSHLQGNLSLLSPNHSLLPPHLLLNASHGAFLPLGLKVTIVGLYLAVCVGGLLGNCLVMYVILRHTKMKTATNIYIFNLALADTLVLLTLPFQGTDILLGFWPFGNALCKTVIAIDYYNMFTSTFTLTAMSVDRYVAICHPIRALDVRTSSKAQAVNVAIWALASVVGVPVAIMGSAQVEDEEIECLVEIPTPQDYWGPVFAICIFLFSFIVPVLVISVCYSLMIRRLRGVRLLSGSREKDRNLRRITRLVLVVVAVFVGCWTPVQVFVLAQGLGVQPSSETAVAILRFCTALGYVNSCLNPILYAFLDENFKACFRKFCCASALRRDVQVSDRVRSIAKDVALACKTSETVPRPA", "assay": "Stimulated [35S]GTPγS binding, CHONOP membranes", "format": "biochemical", "conditions": "intrinsic activity, N/OFQ = 1.00, n≥5"}, "[10]": {"system": "rhesus monkeys (Macaca mulatta)", "assay": "Overt side effects", "format": "in vivo", "conditions": "0.3-3 nmol i.t."}, "[11]": {"biological_target": "human recombinant kappa receptor (Homo sapiens, UniProt P41145)", "sequence (P41145 whole entry)": "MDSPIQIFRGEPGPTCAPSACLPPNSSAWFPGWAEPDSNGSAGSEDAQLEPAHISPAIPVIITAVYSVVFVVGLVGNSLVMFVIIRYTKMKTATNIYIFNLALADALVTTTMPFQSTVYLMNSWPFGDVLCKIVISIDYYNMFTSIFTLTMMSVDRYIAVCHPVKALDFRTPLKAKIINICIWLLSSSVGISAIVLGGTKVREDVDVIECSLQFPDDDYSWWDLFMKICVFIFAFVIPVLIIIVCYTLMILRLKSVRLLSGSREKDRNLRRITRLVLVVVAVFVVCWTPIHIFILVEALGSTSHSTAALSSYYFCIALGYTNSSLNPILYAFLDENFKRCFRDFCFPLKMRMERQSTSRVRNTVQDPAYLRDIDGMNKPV", "assay": "Calcium mobilization, CHO cells coexpressing kappa and Gαqi5", "format": "cell-based", "conditions": "intrinsic activity, dynorphin A = 1.00"}, "[12]": {"system": "NOP over opioid receptors", "assay": "In vitro functional assays, NOP selectivity summary", "set-up": "species or system human", "conditions": "range over functional assays"}, "NOP-RLuc/Gβ1-RGFP": {"biological_target": "NOP-RLuc/Gβ1-RGFP (Homo sapiens, UniProt P41146)", "assay": "BRET NOP/G-protein interaction, HEK-293 membranes", "format": "biochemical"}, "[13]": {"biological_target": "T2, recombinant human kappa opioid receptor (Homo sapiens, UniProt P41145)", "T2 sequence (P41145 whole entry)": "as above", "assay": "Displacement binding of [3H]-DPN, CHOkappa cell membranes", "conditions": "vs [Dmt^1]N/OFQ(1-13)-NH2"}, "[14]": {"biological_target": "T1, human recombinant NOP receptor", "assay": "Calcium mobilization, CHO cells coexpressing NOP and Gαqi5", "format": "cell-based"}, "[15]": {"biological_target": "T2, recombinant human kappa opioid receptor", "assay": "Stimulated [35S]GTPγS binding, CHOkappa membranes", "format": "biochemical"}, "[16]": {"biological_target": "mu-RLuc/β-arrestin 2-RGFP (Homo sapiens, UniProt P35372)", "assay": "BRET mu/β-arrestin 2 interaction, SH-SY5Y whole cells", "format": "cell-based", "conditions": "intrinsic activity, dermorphin = 1.00, inactive = inactive up to 1 μM"}, "[17]": {"biological_target": "T3, human recombinant mu opioid receptor (human, UniProt P35372 1-400)", "T3 sequence (P35372 whole entry)": "as the sequence (P35372 whole entry) above", "assay": "radioligand binding"}, "[18]": {"biological_target": "human recombinant delta opioid receptor (human, UniProt P41143 1-372)", "sequence (P41143 whole entry, stated change not applied)": "as the sequence (P41143 whole entry) above", "assay": "radioligand binding"}, "[19]": {"biological_target": "human recombinant kappa opioid receptor (human, UniProt P41145 1-380)", "sequence (P41145 whole entry)": "as the sequence (P41145 whole entry) above", "assay": "radioligand binding"}, "[20]": {"biological_target": "human recombinant N/OFQ (NOP) receptor (human, UniProt P41146 1-370)", "sequence (P41146 whole entry)": "as the sequence (P41146 whole entry) above", "assay": "radioligand binding"}, "[21]": {"biological_target": "T3, human recombinant mu opioid receptor", "assay": "radioligand binding", "remark": "listed apart in the source"}, "[22]": {"biological_target": "T3, human recombinant mu opioid receptor", "assay": "cell-based or functional assay"}, "[23]": {"conditions": "agonist stimulated over basal specific binding, mean ± S.E.M."}}, "note": "Where two headings read alike, the source gives them in different places. Where no end group is shown, it is not given here. [ ]: non-standard residue; d: D form. Dmt = Cc1cc(O)cc(C)c1C[C@H](N)C(=O)O; PWT2 core = not defined here"}
{"molecule": "O=C1CC[C@@]2(O)[C@H]3Cc4ccc(O)c5c4[C@@]2(CCN3CC2CC2)[C@H]1O5", "note": "[naltrexone, Naltrexone, reference compound]", "values": [{"measurement": "effect of antagonist on i.t. PWT2-[Dmt^1] (3 nmol)-induced antinociception", "setting": "[1]; naltrexone 0.03 mg/kg s.c., given 1 h 10 min after PWT2-[Dmt^1]", "value": "inactive"}]}
{"molecule": "Cc1cc(O)cc(C)c1C[C@H](N)C(=O)NCC(=O)NCC(=O)N[C@@H](Cc1ccccc1)C(=O)N[C@H](C(=O)NCC(=O)N[C@@H](C)C(=O)N[C@@H](CCCNC(=N)N)C(=O)N[C@@H](CCCCN)C(=O)N[C@@H](CO)C(=O)N[C@@H](C)C(=O)N[C@@H](CCCNC(=N)N)C(=O)N[C@@H](CCCCN)C(=O)N[C@@H](CSC1CC(=O)N(CCC(=O)NCCCN(CCCCN(CCCNC(=O)CCN2C(=O)CC(SC[C@H](NC(=O)[C@H](CCCCN)NC(=O)[C@H](CCCNC(=N)N)NC(=O)[C@H](C)NC(=O)[C@H](CO)NC(=O)[C@H](CCCCN)NC(=O)[C@H](CCCNC(=N)N)NC(=O)[C@H](C)NC(=O)CNC(=O)[C@@H](NC(=O)[C@H](Cc3ccccc3)NC(=O)CNC(=O)CNC(=O)[C@@H](N)Cc3c(C)cc(O)cc3C)[C@@H](C)O)C(N)=O)C2=O)CCCNC(=O)CCN2C(=O)CC(SC[C@H](NC(=O)[C@H](CCCCN)NC(=O)[C@H](CCCNC(=N)N)NC(=O)[C@H](C)NC(=O)[C@H](CO)NC(=O)[C@H](CCCCN)NC(=O)[C@H](CCCNC(=N)N)NC(=O)[C@H](C)NC(=O)CNC(=O)[C@@H](NC(=O)[C@H](Cc3ccccc3)NC(=O)CNC(=O)CNC(=O)[C@@H](N)Cc3c(C)cc(O)cc3C)[C@@H](C)O)C(N)=O)C2=O)CCCNC(=O)CCN2C(=O)CC(SC[C@H](NC(=O)[C@H](CCCCN)NC(=O)[C@H](CCCNC(=N)N)NC(=O)[C@H](C)NC(=O)[C@H](CO)NC(=O)[C@H](CCCCN)NC(=O)[C@H](CCCNC(=N)N)NC(=O)[C@H](C)NC(=O)CNC(=O)[C@@H](NC(=O)[C@H](Cc3ccccc3)NC(=O)CNC(=O)CNC(=O)[C@@H](N)Cc3c(C)cc(O)cc3C)[C@@H](C)O)C(N)=O)C2=O)C1=O)C(N)=O)[C@@H](C)O", "note": "(stereo partly shown) [PWT2-[Dmt^1], PWT2-[Dmt^1]N/OFQ(1-13)]", "values": [{"measurement": "α ± S.E.M. delta", "setting": "[2]", "value": "0.87 ± 0.07"}, {"measurement": "lower affinity than the parent peptide", "setting": "[3]", "value": "approximately 10 fold"}, {"measurement": "Emax", "setting": "[4]; CHO, read-out: maximal effects over basal, mu", "value": "283 ± 3", "unit": "%"}, {"measurement": "α ± S.E.M. mu", "setting": "[4]; calcium mobilization, intrinsic activity, dermorphin = 1.00", "value": "0.87 ± 0.04"}, {"measurement": "lower potency compared to dermorphin", "setting": "[4]; calcium mobilization, mu", "value": 23, "unit": "fold"}, {"measurement": "Emax as stimulation factor, mu", "setting": "[5]; [23]", "value": "2.84 ± 0.11", "unit": "fold"}, {"measurement": "α ± S.E.M. mu", "setting": "[5]; intrinsic activity, dermorphin = 1.00, n≥5", "value": "0.98 ± 0.07"}, {"measurement": "scratching responses in 15-min observation period", "setting": "[6]", "value": "did not significantly elicit scratching responses"}, {"measurement": "reduced potency compared to [Dmt^1]N/OFQ(1-13)-NH2", "setting": "[7]", "value": "3 to 30", "unit": "fold"}, {"measurement": "duration of antinociception", "setting": "[1]; 0.3 nmol i.t.", "value": 2, "unit": "h"}, {"measurement": "duration of antinociception", "setting": "[1]; 1 nmol i.t.", "value": 6, "unit": "h"}, {"measurement": "duration of antinociception", "setting": "[1]; 3 nmol i.t.", "value": 24, "unit": "h"}, {"measurement": "α ± S.E.M. mu, Gβ1-protein", "setting": "mu-RLuc/Gβ1-RGFP", "value": "1.43 ± 0.12"}, {"measurement": "potency lower than DPDPE", "setting": "delta receptor; delta", "value": 23, "unit": "fold"}, {"measurement": "α ± S.E.M. delta", "setting": "delta receptor; intrinsic activity, DPDPE = 1.00", "value": "0.80 ± 0.08"}, {"measurement": "α ± S.E.M. NOP, β-arrestin2", "setting": "[8]", "value": "0.58 ± 0.10"}, {"measurement": "α ± S.E.M. NOP", "setting": "[9]", "value": "1.23 ± 0.13"}, {"measurement": "overt side effects including sedation or motor impairment", "setting": "[10]", "value": "did not cause any overt side effects"}, {"measurement": "α ± S.E.M. kappa", "setting": "[11]", "value": "0.86 ± 0.03"}, {"measurement": "NOP selectivity in in vitro functional assays", "setting": "[12]", "value": "2 – 10 fold"}, {"measurement": "α ± S.E.M. NOP, Gβ1-protein", "setting": "NOP-RLuc/Gβ1-RGFP", "value": "1.04 ± 0.04"}, {"measurement": "loss of affinity at kappa compared to parent compound", "setting": "[13]", "value": "~ 18 fold"}, {"measurement": "reduced potency compared to N/OFQ", "setting": "[14]; NOP", "value": 58, "unit": "fold"}, {"measurement": "α ± S.E.M. NOP", "setting": "[14]; intrinsic activity, N/OFQ = 1.00", "value": "0.98 ± 0.08"}, {"measurement": "Emax as stimulation factor, kappa", "setting": "[15]; [23]", "value": "2.43 ± 0.08", "unit": "fold"}, {"measurement": "α ± S.E.M. kappa", "setting": "[15]; intrinsic activity, dynorphin A = 1.00, n≥5", "value": "1.40 ± 0.11"}, {"measurement": "α ± S.E.M. mu, β-arrestin2", "setting": "[16]", "value": "0.82 ± 0.07"}]}
{"molecule": "B1", "values": [{"measurement": "pKi", "setting": "[17]", "value": 10}, {"measurement": "pKi", "setting": "[18]", "value": 9.99}, {"measurement": "pKi", "setting": "[19]", "value": 10.4}, {"measurement": "pKi", "setting": "[20]", "value": 10.4}, {"measurement": "pKi", "setting": "[21]", "value": 10.4}, {"measurement": "stimulation of [^35S]GTPγS binding, CHO mu membranes: Emax as stimulation factor", "setting": "[22]", "value": 3.06, "unit": "fold"}]}
{"molecule": "B2", "values": [{"measurement": "pKi", "setting": "[17]", "value": 9.25}, {"measurement": "pKi", "setting": "[18]", "value": 8.42}, {"measurement": "pKi", "setting": "[19]", "value": 9.13}, {"measurement": "pKi", "setting": "[20]", "value": 9.13}, {"measurement": "stimulation of [^35S]GTPγS binding, CHO mu membranes: Emax as stimulation factor", "setting": "[22]", "value": 2.84, "unit": "fold"}]}
{"molecule": "B3", "values": [{"measurement": "stimulation of [^35S]GTPγS binding, CHO mu membranes: Emax as stimulation factor", "setting": "[22]", "value": 2.88, "unit": "fold"}]}
